Converted amounts (≈) assume the structure as drawn. Read-outs that look alike come from different tables or passages of the source.
Legend:
P. falciparum NF54 [1] = settings: read-out: IC50 PfNF54; reference drugs; ref Singh et al. 33; cited from earlier work
P. falciparum K1 [2] = settings: read-out: IC50 PfK1; reference drugs; ref Singh et al. 33; cited from earlier work
[3] = Pharmacokinetic studies in rats; format: in vivo; settings: rat, plasma, iv, 1 mg/kg
hERG channel = hERG channel (Homo sapiens, UniProt Q12809); assay: hERG channel inhibition; format: biochemical
[4] = Microsomal metabolic stability, human liver microsomes; format: in vitro ADME; settings: pooled human liver microsomes, pH 7.4
How it was run: (§1)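 Test compound at 0.1 μM incubated at 37 °C, in duplicate, with liver microsomes (mouse, rat or pooled human; final protein 0.4 mg/mL) in 0.1 M phosphate buffer pH 7.4, with and without 1 mM NADPH. Quenched with ice-cold acetonitrile containing internal standard, centrifuged, and supernatant analysed by LC–MS/MS. Parent remaining after 30 min expressed as percent.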

[5] = Microsomal metabolic stability, rat liver microsomes; format: in vitro ADME; settings: pH 7.4
How it was run: as §1

[6] = P. falciparum SCID mouse model efficacy; format: in vivo, Plasmodium falciparum (NOD-scid IL-2Rγnull mice); settings: female, NOD-scid IL-2Rγnull, plasma, po, 25 mg/kg
[7] = Microsomal metabolic stability, mouse liver microsomes; format: in vitro ADME; settings: pH 7.4
How it was run: as §1

[8] = P. berghei mouse model efficacy; format: in vivo, Plasmodium berghei (NMRI mice); settings: female, NMRI, plasma, po, 100 mg/kg
[9] = Aqueous solubility, miniaturized shake flask method; format: physicochemical; settings: aqueous solution, 25 °C, thermodynamic from solid
Solubility at pH 6.8 = format: physicochemical; settings: pH 6.8, aqueous buffer
[10] = PAMPA parallel artificial membrane permeability assay; format: in vitro ADME; settings: fraction absorbed
P. falciparum NF54 [11] = assay: In vitro antiplasmodium assay; format: cell-based, Plasmodium falciparum; settings: for in vitro antiplasmodium activity (in words): authors' Pf assays
P. falciparum K1 [12] = assay: In vitro antiplasmodium assay; format: cell-based; settings: Plasmodium falciparum, K1, read-out: IC50 PfK1
[13] = tested on: Chinese hamster ovarian (CHO) cell line; assay: Cytotoxicity MTT assay; format: cell-based; settings: CHO cells, relative to 4-unsubstituted compound 3
[14] = tested on: Chinese hamster ovarian (CHO) cell line; settings: read-out: IC50 (CHO); reference drug; ref Singh et al. 33; cited from earlier work
[15] = Plasmodium falciparum, NF54, read-out: IC50 PfNF54, drug-sensitive NF54 strain, mean of ≥2 independent experiments
[16] = read-out: IC50 PfNF54, drug-sensitive NF54 strain, mean of ≥2 independent experiments

Sequence of hERG channel (Q12809 whole entry): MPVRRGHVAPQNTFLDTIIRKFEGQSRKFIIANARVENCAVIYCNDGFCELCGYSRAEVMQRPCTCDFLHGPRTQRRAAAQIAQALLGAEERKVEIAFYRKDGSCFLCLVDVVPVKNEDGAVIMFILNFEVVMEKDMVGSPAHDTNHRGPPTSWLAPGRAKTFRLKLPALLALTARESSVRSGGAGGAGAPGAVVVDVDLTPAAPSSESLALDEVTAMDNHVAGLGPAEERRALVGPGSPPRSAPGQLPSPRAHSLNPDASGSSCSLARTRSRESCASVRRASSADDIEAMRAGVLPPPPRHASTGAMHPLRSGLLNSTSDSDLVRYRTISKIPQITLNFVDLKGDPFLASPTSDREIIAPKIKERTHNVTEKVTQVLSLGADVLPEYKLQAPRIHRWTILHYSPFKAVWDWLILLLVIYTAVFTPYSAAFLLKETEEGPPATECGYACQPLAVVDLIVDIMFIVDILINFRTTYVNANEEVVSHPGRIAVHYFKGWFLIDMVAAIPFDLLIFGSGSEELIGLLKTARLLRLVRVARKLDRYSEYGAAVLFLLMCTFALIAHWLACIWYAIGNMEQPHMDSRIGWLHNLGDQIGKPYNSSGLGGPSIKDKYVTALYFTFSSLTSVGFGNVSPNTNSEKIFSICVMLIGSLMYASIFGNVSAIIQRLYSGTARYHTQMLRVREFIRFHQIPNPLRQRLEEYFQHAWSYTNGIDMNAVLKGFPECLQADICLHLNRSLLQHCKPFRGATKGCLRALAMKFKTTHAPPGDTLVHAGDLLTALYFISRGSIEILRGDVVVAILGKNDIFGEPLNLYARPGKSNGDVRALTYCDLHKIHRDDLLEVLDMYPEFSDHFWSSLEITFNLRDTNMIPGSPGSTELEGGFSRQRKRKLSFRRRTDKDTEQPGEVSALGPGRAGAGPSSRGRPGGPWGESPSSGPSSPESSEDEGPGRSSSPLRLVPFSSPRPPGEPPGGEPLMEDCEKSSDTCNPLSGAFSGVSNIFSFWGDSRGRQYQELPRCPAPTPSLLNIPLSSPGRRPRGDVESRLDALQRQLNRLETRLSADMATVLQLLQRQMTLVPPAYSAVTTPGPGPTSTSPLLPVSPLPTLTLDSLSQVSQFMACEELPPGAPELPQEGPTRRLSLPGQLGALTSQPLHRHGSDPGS

Compound | IC50 (hERG channel) [nM] | remaining at 0.5 h, 0.1 μM [4] [%] | remaining at 0.5 h, 0.1 μM [5] [%] | remaining at 0.5 h, 0.1 μM [7] [%] | IC50 (P. falciparum NF54 [11]; [15]) [nM] | in vitro antiplasmodium activity (in words) (P. falciparum NF54 [11]) | also measured
C[C@H]1[C@H](OC(=O)CCC(=O)O)O[C@@H]2O[C@@]3(C)CC[C@H]4[C@H](C)CC[C@@H]1[C@@]24OO3 [Artesunate] | – | – | – | – | – | – | IC50 (P. falciparum NF54 [1]): 4 nM; IC50 (P. falciparum K1 [2]): 3 nM
CCN(CC)CCCC(C)Nc1ccnc2cc(Cl)ccc12 (stereo not shown) [Chloroquine] | – | – | – | – | – | – | IC50 (P. falciparum NF54 [1]): 16 nM; IC50 (P. falciparum K1 [2]): 194 nM
Cl.Clc1ccc2c(c1)nc(N1CCNCC1)n2Cc1ccccc1 [Compound 3] | 9 | 74.4 | 42.1 | 63 | – | – | half-life [3]: 1.98 h; AUC [6]: 86 µM·h; Cmax [6]: 5.2 µM; AUC [8]: 377 µM·h; Cmax [8]: 20.6 µM; solubility at 20 h ([9]; pH 2, simulated gastric fluid): 150 µM; solubility at 20 h ([9]; pH 6.5, aqueous buffer): 140 µM; solubility (Solubility at pH 6.8): 770 µM; PAMPA (%FA) [10]: 99 %FA
FC(F)(F)c1ccc2c(c1)nc(N1CCNCC1)n2Cc1ccccc1 [Compound 14c] | 150 | 92.2 | 95.6 | 82 | – | – | –
c1ccc2c(c1)nc(N1CCNCC1)n2Cc1ccncc1 [Compound 14i] | – | – | – | – | > 10000 | inactive | –
Clc1ccc2c(c1)nc(N1CCOCC1)n2Cc1ccccc1 [Compound 16a, 4-(1-Benzyl-5-chloro-1H benzo[d]imidazol-2-yl)morpholine] | – | – | – | – | > 1000 | – | –
Brc1ccc2c(c1)nc(N1CCNCC1)n2Cc1ccccc1 [Compound 16b, 1-Benzyl-5-bromo-2-(piperazin-1-yl)-1H-benzo[d]imidazole] | 30 | 88.2 | 89.8 | 94 | – | – | IC50 (P. falciparum NF54 [11]; [16]): 42.4 nM
Cl.Clc1ccc2c(c1)nc(N1CCNCC1)n2CCc1ccccc1 [Compound 16g, 5-Chloro-1-phenethyl-2-(piperazin-1-yl)-1H-benzo[d]imidazole Hydrochloride] | – | – | – | – | > 1000 | inactive | –
O=C1CN(c2nc3cc(Cl)ccc3n2Cc2ccccc2)CCN1 [Compound 17] | 2300 | – | – | – | > 1000 | – | –
CC(=O)N1CCN(c2nc3cc(Cl)ccc3n2Cc2ccccc2)CC1 [Compound 18] | 390 | – | – | – | > 1000 | – | –
N#CCN1CCN(c2nc3cc(Cl)ccc3n2Cc2ccccc2)CC1 [Compound 19] | 180 | 8.6 | 1.2 | 2 | 306 | – | IC50 (P. falciparum K1 [12]): 454 nM; solubility at 20 h ([9]; pH 2, simulated gastric fluid): > 150 µM; solubility at 20 h ([9]; pH 6.5, aqueous buffer): < 5 µM
O=C(O)CN1CCN(c2nc3cc(Cl)ccc3n2Cc2ccccc2)CC1 [Compound 20] | – | – | – | – | > 10000 | inactive | solubility at 20 h ([9]; pH 6.5, aqueous buffer): 200 µM (≈ 77 µg/mL)
O=C(NCCCNc1nc2ccccc2n1Cc1ccccc1)c1cc(Cl)cc(Cl)c1 [Compound 21] | – | – | – | – | 9510 | completely inactive | solubility at 20 h ([9]; pH 2, simulated gastric fluid): 10 µM (≈ 4.53 µg/mL)
Cc1ccc(C(=O)N2CCN(c3nc4ccccc4n3C)CC2)cc1.Cl [Compound 22] | – | – | – | – | > 10000 | completely inactive | –
Cc1ccc(C(=O)N2CCN(c3nc4cc(Cl)ccc4n3Cc3ccccc3)CC2)cc1 [Compound 23] | – | – | – | – | > 10000 | completely inactive | –
O=S(=O)(c1ccc(Cl)cc1)N1CCN(c2nc3cc(Cl)ccc3n2Cc2ccccc2)CC1 [Compound 25] | – | – | – | – | 5260 | completely inactive | –

Compound | IC50 (hERG channel) [nM] | remaining at 0.5 h, 0.1 μM [4] [%] | remaining at 0.5 h, 0.1 μM [5] [%] | remaining at 0.5 h, 0.1 μM [7] [%] | IC50 (P. falciparum NF54 [11]; [15]) [nM] | in vitro antiplasmodium activity (in words) (P. falciparum NF54 [11]) | also measured
Cc1ccc(Cn2c(N3CCC(C(=O)NCc4cccs4)CC3)nc3ccccc32)cc1 [Compound 26, 1-(1-(4-methylbenzyl)-1H-benzo[d]imidazol-2-yl)-N-(thiophen-2-ylmethyl)piperidine-4-carboxamide] | – | – | – | – | 600 | weakly active | solubility at 20 h ([9]; pH 6.5, aqueous buffer): < 5 µM
C[C@@H]1CN(c2nc3cc(Cl)ccc3n2Cc2ccccc2)C[C@H](C)N1 [Compound 27] | 17 | 23.2 | 36.5 | 31.3 | – | – | –
NC1CCN(c2nc3cc(Cl)ccc3n2Cc2ccccc2)CC1 [Compound 28] | 70 | 80.9 | 39.9 | 76 | – | – | –
NCCNc1nc2cc(Cl)ccc2n1Cc1ccccc1 [Compound 33, N^1-(1-benzyl-5-chloro-1H-benzo[d]imidazol-2-yl)ethane-1,2-diamine] | 2200 | 98.9 | 88 | 71.2 | – | – | hERG safety window (hERG channel; hERG versus antiplasmodium activity): 10 fold
NCCCNc1nc2cc(Br)ccc2n1Cc1ccccc1 [Compound 41, N^1-(1-Benzyl-5-bromo-1H-benzo[d]imidazol-2-yl)propane-1,3-diamine] | – | 99.4 | 97 | 98.6 | – | – | –
Cl.Clc1ccc2c(nc(N3CCNCC3)n2Cc2ccccc2)c1Cl [Compound 42a] | 590 | 76.3 | 66.1 | 72.5 | – | – | fold more cytotoxic than 3 [13]: ~4 fold
Clc1ccc2c(nc(N3CCNCC3)n2Cc2ccccc2)c1Br [Compound 42k] | – | 97.4 | 93.8 | 91.6 | – | – | fold more cytotoxic than 3 [13]: ~4 fold
Clc1ccc2c(c1)nc(C1CCNCC1)n2Cc1ccccc1 [Compound 46a, 1-Benzyl-5-chloro-2-(piperidin-4-yl)-1H-benzo[d]imidazole] | 460 | 91.8 | 92.9 | 97.6 | – | – | IC50 (P. falciparum NF54 [11]; [16]): 37.9 nM
Brc1ccc2c(c1)nc(C1CCNCC1)n2Cc1ccccc1 [Compound 46b] | – | 99.3 | 97.7 | 97.4 | – | – | –
COC(=O)c1ccc2c(c1)nc(C1CCNCC1)n2Cc1ccccc1 [Compound 46d] | – | – | – | – | – | inactive | –
CS(=O)(=O)c1ccc2c(c1)nc(C1CCNCC1)n2Cc1ccccc1.Cl [Compound 46e] | – | – | – | – | – | inactive | –
c1ccc(Cn2c(N3CCNCC3)nc3cnccc32)cc1 [Compound 57b] | – | – | – | – | > 1000 | inactive | –
Cl.c1ccc(Cn2c(N3CCNCC3)nc3ccccc32)nc1 [Compound 59] | – | – | – | – | 9770 | inactive | –
Cl.Cn1c(N2CCNCC2)nc2ccccc21 [Compound 60, 1-methyl-2-(piperazin-1-yl)-1H-benzo[d]imidazole hydrochloride] | – | – | – | – | – | inactive | IC50 (P. falciparum NF54 [11]; Plasmodium falciparum, NF54, read-out: IC50 PfNF54): > 10000 nM
CC[C@H]1CN2CCc3cc(OC)c(OC)cc3[C@@H]2C[C@@H]1C[C@H]1NCCc2cc(OC)c(OC)cc21 [Emetine] | – | – | – | – | – | – | IC50 [14]: 95 nM

From PMC7114883 (ACS Omega, 2020)
